The values that follow come from ChEMBL document CHEMBL4513216, “Probing the Open Global Health Chemical Diversity Library for Multistage-Active Starting Points for Next-Generation Antimalarials” (ACS Infect Dis, 2020).

The nature of the data set: Toxicity liver stage against HepG2, at 10uM. Format: cell-based. More on the design: test concentration 10 uM, cell line HepG2-A16-CD81EGFP. The note with it: human, HepG2-A16-CD81EGFP cells; read-out: INHIBITION
The gist of the method:
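Uninfected HepG2-A16-CD81EGFP cells, 3 × 10^3 per well, 1536-well, plated on prespotted compound at 10 μM final, parasite-free screening media added to match infected plates; puromycin 10 μM positive, DMSO 0.5% negative; run in parallel with 48 h PbLuc assay at 37 °C, 5% CO2; viability by CellTiter-Glo luminescence, normalized to controls.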
With `COC(=O)[C@@H]1Cc2[nH]cnc2CN1Cc1cc2ccccc2o1`, the cytotoxicity at 10 µM stood at 0.994%.
The result for `N#CCCN1CC(O)CN(C(=O)c2cccc(C(F)(F)F)c2)CC1=O` (stereo unspecified) reads 7.84%; that for `O=C(CCCNC(=O)c1cnccn1)Nc1ncc[nH]1`, -41.9%; that for `O=C(Cc1ccccc1Cl)NCCN1CCC(c2cccs2)CC1`, 6.93%.
On to `O=C(CN1C(=O)CCC1=O)NCc1nn(C2CCCC2)c2c1CCCC2`, for which the cytotoxicity at 10 µM is 1.97%.
The result for `c1cncc(-c2ccc3c(c2)CCC32CCNCC2)c1` reads -10.3%; that for `CC(C)N1c2sc(-c3ccccc3)nc2CC1C(=O)NC1CCCC1` (stereo unspecified), 10.3%.
As to `Cc1ccnc(OC[C@@]23CCO[C@@H]2CCN(S(C)(=O)=O)C3)n1`, the cytotoxicity at 10 µM is 9.34%.
The result for `CCOc1cccc2c1OCC(=O)N(c1ccc3c(c1)OCCO3)C2` reads 13.1%; that for `Oc1nnc(-c2ccccc2)c2sc(N3CCCCC3)nc12`, -1.81%.
Next, `O=c1[nH]nc2c(N3CCOCC3)nccn12`: 9.73%; `CCS(=O)(=O)N1CCCc2ccc(NC(=O)Cc3ccc(F)cc3)cc21`: 18.6%.
For `CCC(=O)N1CCCC(C(=O)c2cnn(-c3ccc(F)cc3)c2N)C1` (stereo unspecified), the cytotoxicity at 10 µM worked out at 4.57%.
Next, `CCc1noc(CCC(=O)N[C@@H]2CC[C@@H](n3ccnc3C)[C@@H]2O)n1`: -20.5%; `COc1ccc(CN(C)[C@@H]2CN(C(=O)c3cncs3)C[C@H]2O)cc1`: -12.4%; `Cc1cnc(N)c(C(=O)C2CCN(C(=O)c3ccccc3F)CC2)c1`: 9.96%.
The result for `CCC(C)(CC(=O)OC)NCc1cc(C)on1` (stereo unspecified) reads -1.88%; that for `CCc1ccc(O)c(C(=O)N2CCN(CC(=O)N(CC)CC)CC2)c1`, 4.49%; that for `O=C(CN1CCc2cncnc2C1)NC(C1CC1)C1CC1`, -5.42%.
Consider `O=C(Nc1cccnc1)NC1CCN(c2ccccc2OC(F)F)C1` (stereo unspecified), for which the cytotoxicity at 10 µM was determined as 12.1%.
Next, `N#Cc1ccc(CN2CCCN(CCCn3cncn3)CC2)cc1`: -2.89%; `Cc1cnn(CC2CCCN2c2ncnc3sccc23)c1` (stereo unspecified): 44.4%.
The result for `O=C(CC1CN(Cc2ccccc2)CCO1)NCCN1CCOCC1` (stereo unspecified) reads 6.67%.
The result for `Cc1cc(Cl)cc(C)c1CNC1CCN(CC(=O)N(C)C)CC1` reads -1.51%.
Regarding `CC(=O)N1Cc2ccccc2CC1C(=O)Nc1cc(C)ccn1` (stereo unspecified), the cytotoxicity at 10 µM was -4.5%.
Next, `Cc1cc(N)nc(SC2CCN(c3ccccc3F)C2=O)n1` (stereo unspecified): -9.51%.
Next, `O=C(NC1(c2nccs2)CCCC1)c1[nH]nc(C2CC2)c1Cl`: -24.6%; `Cc1nc(CNC(=O)NC2CCN(c3cccc(Cl)c3)C2)no1` (stereo unspecified): 0.636%; `CC(C)(C)OC(=O)N1CCCN1C(=O)c1cccc2cc[nH]c12`: 2.84%.
The result for `Cc1cc(CN(CCCO)c2ccccc2)on1` reads -4.91%; that for `Cc1cc(C(=O)NS(=O)(=O)Cc2ccon2)c(C)n1C(C)C`, -2.17%; that for `OC(CN1CCN(CCOCC(F)(F)F)CC1)c1ccccc1` (stereo unspecified), -7.99%.
Consider `CCCn1nccc1NC(=O)c1ccc(Cl)c(N2CCNC2=O)c1`, for which the cytotoxicity at 10 µM was -5.07%.
Next, `CS(=O)(=O)Cc1nc(CN2CCc3ccccc3CC2)cs1`: -7.73%; `Cc1ccc(C)c(C(=O)CN2C(=O)c3ccccc3CS2(=O)=O)c1`: -8.42%.
The result for `CNc1cc(N2CCCC2CNCc2ccc(Cl)o2)ncn1` (stereo unspecified) reads -11.6%; that for `CCOC1CCC2(CCN(C(=O)c3csnn3)CC2)c2ccccc21` (stereo unspecified), -1.58%.
Next, `O=C(c1ccoc1)N1CCn2cnc(COCC3CC3)c2C1`: -71.9%; `Cc1nc2[nH]cc(C(=O)N3CCCCC3c3ccc(F)cc3)c(=O)n2n1` (stereo unspecified): 3.63%; `c1cn(-c2ccc(N3CCC(NC4CC4)CC3)cc2)cn1`: 5.16%.
As to `c1ccc(-c2nnc(N3CCCC4(CCOC4)C3)s2)cc1` (stereo unspecified), the cytotoxicity at 10 µM is -2.37%.
With `Cc1nc(CN(C)Cc2nc(-c3sccc3C)oc2C)no1`, the cytotoxicity at 10 µM is -0.205%.
`CN(Cc1ccc(CCC(C)(C)O)cc1)Cc1cccnc1`: the cytotoxicity at 10 µM turned out to be 15%.
The result for `O=C1Nc2ccccc2NC12CCN(Cc1nnc(C3CC3)o1)CC2` reads -7.03%; that for `CCN(CC)C(=O)[C@@H]1C[C@H](N)CN1c1nnc(-c2ccccc2)s1`, -51.7%; that for `O=C(NCc1ccc2[nH]c(=O)[nH]c2c1)c1ccc(CN2CCCC2)o1`, -0.987%.
With `CC(C)N(CCO)C(=O)C1CCC(=O)N(CCc2cccc(F)c2)C1` (stereo unspecified), the cytotoxicity at 10 µM is -6.95%.
The result for `c1ccc(NCCn2cc(C3CCCNC3)nn2)cc1` (stereo unspecified) reads 5.44%; that for `Cc1ncc2c(c1CNC(=O)C1(C)CCCO1)CCNC2` (stereo unspecified), -45.6%.
The result for `CN(CCNC(=O)c1cnc(-c2ccccc2)nc1)S(C)(=O)=O` reads 4.3%; that for `CCCn1ccnc1CN1CCCC1c1ccccn1` (stereo unspecified), -7.25%.
Regarding `Cc1ccc(C(=O)N2CC(c3cccnc3)C2)cc1N1CCNC1=O`, the cytotoxicity at 10 µM is -4.57%.
The result for `CC1=NN(CC(=O)N2CC[C@@H]3[C@@H](CCC(=O)N3CC(C)C)C2)CC1` reads 0.88%; that for `CCC(C(=O)NCCc1nc(C)cc(C(F)(F)F)n1)n1cccn1` (stereo unspecified), -9.77%; that for `CSCCCNc1ncnc2cccc(F)c12`, 0.721%.
Next, `CCCN1CCC(CC(=O)N(C)CC(=O)c2ccc(O)cc2)CC1`: 1.73%.
The result for `Cn1ccnc1CN1CCN(CC2CC2)[C@@H]2CS(=O)(=O)C[C@@H]21` reads 1.02%.
Regarding `Nc1ccc(CC2COc3ccccc3C2)cn1` (stereo unspecified), the cytotoxicity at 10 µM was found to be 0.541%.
Consider `CCOc1ccc(C(=O)CCC(=O)NCc2csc(N)n2)cc1C`, for which the cytotoxicity at 10 µM stood at 7.34%.
The result for `CCC[C@H]1CN(c2nccc(OC)n2)C[C@@H]1NS(=O)(=O)N(C)C` reads -140%; that for `Cc1ccccc1N1CCN(C(=O)CC(C)C)CC1`, -1.26%; that for `NC(=O)C1CCN(C(=O)c2cc(S(=O)(=O)N3CCCCC3)cs2)CC1`, -45.1%.
The result for `CN(C)C(=O)c1ccc(C2CCCN2C(=O)CCC2=NNC(=O)CC2)s1` (stereo unspecified) reads 9.19%; that for `CCn1nc(C)c(CCN2CC3(CCOC3)CCC2=O)c1C` (stereo unspecified), -118%.
Next, `O=C(Cc1ccsc1)N1CCC(Cn2cc(CCO)nn2)CC1`: 1.67%; `CCNc1ncc(C(=O)NCCc2csc(-c3ncccn3)n2)cn1`: 19.9%; `COc1cc(C)sc1C(=O)N1CC(c2cccnc2)C1`: -8.97%.
As to `CC1CN(C)CCN1C(=O)c1ccn(-c2ccc(F)cc2)n1` (stereo unspecified), the cytotoxicity at 10 µM is -5.3%.
For `CCN(CC)Cc1ccc(C(=O)N2CCCC2c2cnn(C)c2)o1` (stereo unspecified), the cytotoxicity at 10 µM was 3.51%.
Next, `CCOCCCn1c(NC(=O)c2cnc(C)s2)nc2ccccc21`: -30%.
The result for `NC(=O)C1CCN(C(=O)c2ccc(OCc3cscn3)cc2)CC1` reads -10.6%; that for `CN(C)C(=O)C1CCN(Cc2csc(C(C)(C)C)n2)CC1`, -23%; that for `CC(Cn1cccn1)NCc1ccc(OCc2ccncc2)cc1` (stereo unspecified), -29.9%.
Next, `CC(C)Oc1ccccc1NC(=O)N1CCC(n2cncn2)CC1`: -3.67%; `CC(c1nc(C2CC2)no1)N1CCN(Cc2ccc(C#N)cc2)CC1` (stereo unspecified): 3.71%.
Turning to `CC(NC(=O)NCCNc1ncccn1)c1cccs1` (stereo unspecified), the cytotoxicity at 10 µM was -0.447%.
Next, `NC(=O)c1cc(C2CCCN(C(=O)CCc3ccsc3)C2)n[nH]1` (stereo unspecified): -5.79%.
Next, `CC(C)CNC(=O)CN1C=Nc2ccccc2S1(=O)=O`: -2.09%; `CC(C)c1nc(C2CCCN(C(=O)CCn3ccnc3)C2)no1` (stereo unspecified): -10.8%.
The result for `CC(C(=O)Nc1ccc(N2CCCC2)nc1)n1cncn1` (stereo unspecified) reads -6.19%; that for `CN(Cc1ccccc1)CC(O)Cn1cnc2ccsc2c1=O` (stereo unspecified), -2.89%; that for `Cc1cc(NC(=O)CCN2CCCC2Cn2cncn2)no1` (stereo unspecified), 4.26%.
Take `CC(=O)N1CCN(C(=O)c2cnn(-c3ccccc3Cl)c2)CC1`: the cytotoxicity at 10 µM is -8.72%.
Turning to `Cc1cnn(CC2CCN(CC(O)COc3ccc(F)cc3)CC2)c1` (stereo unspecified), the cytotoxicity at 10 µM was -10.9%.
With `Cc1c(C)n(CC(O)CN2CCOCC2)c2c(Cl)cccc12` (stereo unspecified), the cytotoxicity at 10 µM was 0.829%.
The result for `Cn1cncc1C(=O)N1C[C@@H]2CCN(c3cnccn3)C[C@@H]2C1` reads -96.6%; that for `CC(C)CC(=O)N1CCC2(CC1)COCCN2Cc1ccc(F)cc1`, -77.1%.
Next, `Cc1cc(C(=O)N2CCCC3(COCCN(CCN(C)C)C3)C2)no1` (stereo unspecified): 3.22%; `CCO[C@@H]1C[C@H]2CN(S(=O)(=O)c3cccs3)CCN2C1`: 8.52%; `O=C(C[C@@H]1COC[C@H]2CN(C3CCCC3)C[C@@H]12)N1CCCCO1`: 7.92%.
Next, `COCC1c2c(cnn2C)CCN1C(=O)c1cscn1` (stereo unspecified): -101%.
In the case of `COc1c(CNCc2ccc(C(=O)N(C)C)cc2)c(C)nn1C`, the cytotoxicity at 10 µM is 1.64%.
The result for `COc1ccc(CN2CCCn3cnc(COC(C)C)c3C2)cc1` reads -74.9%.
The result for `CN(C)S(=O)(=O)N1CC[C@]2(C[C@H](OCc3ccccn3)CO2)C1` reads 11.6%.
Take `c1coc(COCc2ncn3c2CN(Cc2cccs2)CCC3)c1`: the cytotoxicity at 10 µM was -76.2%.
The result for `CCn1c(Cn2cncn2)nnc1C1CCN(CC2[C@H]3CNC[C@@H]23)CC1` (stereo partly specified) reads 6.77%.
